This note sets out measurements from ChEMBL document CHEMBL1142240, “Lissoclibadins 4-7, polysulfur aromatic alkaloids from the Indonesian ascidian Lissoclinum cf. badium” (J Nat Prod, 2007).

For test [1], the system named is Mucor hiemalis. Nature of the test: Antimicrobial activity against Mucor hiemalis IAM 6088 at 50 ug/disk. It counts as functional. The settings on record: for zone of inhibition at 50 µg/disc: read-out: IZ.
Test [2] relates to Mucor hiemalis. Put plainly: Antimicrobial activity against Mucor hiemalis IAM 6088 at 20 ug/disk. The class given is functional. The settings on record: read-out: IZ.
For test [3], the system named is Saccharomyces cerevisiae. Put plainly: Antimicrobial activity against Saccharomyces cerevisiae IAM 1438T at 50 ug/disk. The class given is functional. The conditions noted are these: read-out: IZ.
The test system of test [4] is Staphylococcus aureus. Put plainly: Antimicrobial activity against Staphylococcus aureus IAM 12544T at 50 ug/disk. The class given is functional. The conditions noted are these: read-out: IZ.
In test [5] the test system is Escherichia coli. Nature of the test: Antimicrobial activity against Escherichia coli IAM 12119T at 50 ug/disk. The class given is functional. The settings on record: read-out: IZ.
In test [6] the test system is Escherichia coli. Put plainly: Antimicrobial activity against Escherichia coli IAM 12119T at 20 ug/disk. It counts as functional. The settings on record: read-out: IZ.
Test [7] can be described thus: Inhibition of colony formation in Chinese hamster V79 cells. The class given is functional, cell-based. The conditions noted are these: Cricetulus griseus. Put shortly:
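Compound added in DMSO at 0.01–10 μM, then 4 further days of incubation. Colonies counted; relative plating efficiency taken as colony number in sample dish over control dish; EC50 derived.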

Test [8] deals with Staphylococcus aureus. Put plainly: Antimicrobial activity against Staphylococcus aureus IAM 12544T at 20 ug/disk. It counts as functional. The conditions noted are these: read-out: IZ.
Test [9] deals with Saccharomyces cerevisiae. Nature of the test: Antimicrobial activity against Saccharomyces cerevisiae IAM 1438T at 20 ug/disk. It counts as functional. The conditions noted are these: read-out: IZ.

Calls of active or inactive are those of the source. The calls are words filed in the database; no cut-off is given here.

Regarding `COc1c(OC)c2c(c(CCN(C)C)c1SC)SSS2`, the zone of inhibition at 50 µg/disc stood at 23 mm with Mucor hiemalis [1], 11.8 mm in the test with Saccharomyces cerevisiae [3], 10.3 mm with Staphylococcus aureus [4] and 17.8 mm in the test on Escherichia coli [5]. The zone of inhibition at 20 µg/disc in the test on Mucor hiemalis [2] was 17.4 mm; with Escherichia coli [6] it was 14.4 mm. In addition, the 50% effective concentration (EC50) in test [7] came out at 0.19 µM.

As to `COc1c(OC)c2c(c(CCN(C)C)c1SC)Sc1c(OC)c(OC)c(SC)c(CCN(C)C)c1S2` [LISSOCLIBADIN 3], a half-maximal effect in [7] (EC50) was put at 0.34 µM.

Turning to `COc1cc(CCN(C)C)c2c(c1O)Sc1c(CCN(C)C)c(SC)c(OC)c(OC)c1S2` [LISSOCLIBADIN 6], the values for the zone of inhibition at 50 µg/disc in the test with Saccharomyces cerevisiae [3], with Staphylococcus aureus [4] and in the test with Escherichia coli [5] were 7.8 mm, 13.8 mm and 10.8 mm, respectively. For the same compound, the zone of inhibition at 20 µg/disc with Staphylococcus aureus [8] was 10 mm. In addition, in [7], the EC50 turned out to be 0.06 µM.

For `COc1c(OC)c2c(c(CCN(C)C)c1SC)Sc1c(CCN(C)C)c(SC)c(OC)c(OC)c1S2` [LISSOCLINOTOXIN E], the response in [7] was half-maximal at 0.27 µM (EC50).

For the compound `COc1cc(CCN(C)C)c2c(c1O)SSc1c(CCN(C)C)cc(OC)c(O)c1SS2` [LISSOCLIBADIN 7], the zone of inhibition at 50 µg/disc is 16.8 mm in the test with Saccharomyces cerevisiae [3], 13.1 mm in the test on Staphylococcus aureus [4] and 9.9 mm with Escherichia coli [5]. For the same compound, the zone of inhibition at 20 µg/disc in the test on Staphylococcus aureus [8] amounted to 9.4 mm. In test [7], this compound yielded a concentration giving a half-maximal response (EC50) of 0.17 µM.

On to `COc1c(OC)c2c(c(CCN(C)C)c1SC)SSSSS2`, for which the zone of inhibition at 50 µg/disc with Mucor hiemalis [1] is 26.2 mm; in the test on Saccharomyces cerevisiae [3], 15.2 mm; in the test with Staphylococcus aureus [4], 14.2 mm; with Escherichia coli [5] it was 17.1 mm. Moreover, the results for the zone of inhibition at 20 µg/disc with Mucor hiemalis [2], in the test with Saccharomyces cerevisiae [9] and in the test with Escherichia coli [6] were 19.6 mm, 10.5 mm and 13.1 mm, respectively. In test [7], this compound returned an EC50 of 0.15 µM.

As for `COc1c(SC)c(CCN(C)C)c2sc3c(OC)c(OC)c(SC)c(CCN(C)C)c3ssc2c1OC` [LISSOCLIBADIN 2], the zone of inhibition at 50 µg/disc with Mucor hiemalis [1] is 13.8 mm. Also, in test [7], the EC50 stood at 0.08 µM.

In the case of `COc1cc(CCN(C)C)c2sc3c(OC)c(OC)c(SC)c(CCN(C)C)c3ssc2c1O` [LISSOCLIBADIN 5], the zone of inhibition at 50 µg/disc in the test on Saccharomyces cerevisiae [3] is 6.2 mm; with Staphylococcus aureus [4], 15.8 mm; with Escherichia coli [5] it was 11.6 mm. Also, the zone of inhibition at 20 µg/disc in the test on Staphylococcus aureus [8] was 9 mm. The EC50 in test [7] worked out at 0.06 µM.

In [7], `COc1c(OC)c2c(c(CCN(C)C)c1SC)SSc1c(CCN(C)C)c(SC)c(OC)c(OC)c1Sc1c(OC)c(OC)c(SC)c(CCN(C)C)c1S2` [LISSOCLIBADIN 1] displayed a 50% effective concentration (EC50) of 0.2 µM.

Consider `COc1c(SC)c(CCN(C)C)c2sc3c(CCN(C)C)c(SC)c(OC)c(OC)c3ssc2c1OC` [LISSOCLINOTOXIN F], for which the zone of inhibition at 50 µg/disc with Mucor hiemalis [1] turned out to be 18 mm. Besides, in the test on Mucor hiemalis [2], the zone of inhibition at 20 µg/disc was determined as 10.5 mm. The same compound had an EC50 in test [7] of 0.28 µM.

For `COc1cc(CCN(C)C)c2sc3c(O)c(OC)cc(CCN(C)C)c3ssc2c1O` [LISSOCLIBADIN 4], the result in the test with Mucor hiemalis [1] was inactive. The results for the zone of inhibition at 50 µg/disc with Staphylococcus aureus [4] and with Escherichia coli [5] were 13.1 mm and 15.7 mm, respectively. Further, the zone of inhibition at 20 µg/disc in the test with Staphylococcus aureus [8] was determined as 10.8 mm. The half-maximal effective concentration (EC50) in test [7] worked out at 0.71 µM.
